The test in a line: clotrimazole potentiators killing C. albicans biofilm, primary screen, 4-compound mixtures (AID 1242).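 Note: compounds exposed to preformed 24 h biofilms for 48 h; 0% = untreated biofilm control and 100% = clotrimazole plus chlorhexidine kill blank.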 As to conditions: C. albicans biofilm persisters + clotrimazole, fluorescence viability, primary screen in compound mixtures, stronger effect = higher value. The method, boiled down:
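Test system: C. albicans biofilms. Buffer or medium: RPMI/MOPS medium, pH 7.0. Timing: 48 h compound exposure at 37 °C. Technique: Alamar Blue fluorescence. Evaluation: percent inhibition of biofilm viability.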

Setting [1] is: measured here: individual compound retest, at 61 µM.

Out of some 120,000 compounds screened, about 20 (0.02%) were called active. The sample holds actives, similar compounds and a random draw of the others, so the mix is not that of the screen.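 Rule for the calls: active = inhibition above 30.3% in the primary screen of four-compound pools, then above 30% when the compound was retested; inconclusive = passed the primary limit but could not be retested; inactive = the rest.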

Take `COc1ccc(C)cc1NC(=O)NCc1ccccn1`: under “at 7.6 µM unless noted”, the inhibition is 16.2% (inactive).

As for `CC(/C=C/c1ccco1)=N/NC(=O)C1COc2ccccc2O1` (stereo not given), for the setting “at 7.6 µM unless noted”, the inhibition was 16.1% (inactive).

On to `COc1ccc(-n2c(C)nn(CC3CC3)c2=O)cc1`, for which, under “at 7.6 µM unless noted”, the inhibition is -10.4% (inactive).

With `Cc1ccnc2nc(C(=O)OCC(=O)N(CC(C)C)CC(C)C)nn12`, the inhibition (at 7.6 µM unless noted) was 6.65% (inactive).

With `CNC(=S)N1CCC(NC(=O)C(Cc2ccc(F)cc2)NC(C)=O)CC1` (stereo not given), the inhibition (at 7.6 µM unless noted) is 5.74% (inactive).

For the compound `COc1ccc(CC(=O)NCc2nnc(SCC(=O)Nc3nccs3)n2C)cc1`, the inhibition (at 7.6 µM unless noted) is 7.45% (inactive).

Consider `CCOC(=O)CN/C=C(\C#N)c1ccc(F)cc1`, for which the inhibition (at 7.6 µM unless noted) is 12.8% (inactive).

Consider `O=C(Nc1ccc(Cl)cc1)/C(=C1\CCCN1)[N+](=O)[O-]`, for which the inhibition (at 7.6 µM unless noted) was 18.1% (inactive).

Turning to `O=C(CSc1nnc(SCc2ccc(F)cc2)s1)Nc1ccc(C(=O)O)cc1`, for the setting “at 7.6 µM unless noted”, the inhibition is 12.3% (inactive).

For `COC(=O)c1nn(-c2cccc(Cl)c2)ccc1=O`, the inhibition (at 7.6 µM unless noted) was 12.6% (inactive).

For the compound `CCOC(=O)CCNC(=O)N1CCCC(C(=O)c2ccccc2SC)C1` (stereo not given), for the setting “at 7.6 µM unless noted”, the inhibition was 27% (inactive).

Turning to `CN1C=CC=C/C1=C1\SC(=S)N(Cc2ccccc2)C1=O`, where the note is “at 7.6 µM unless noted”, the inhibition was 20.5% (inactive).

Consider `COCCN1C2=C(COC(C)(C)C2)C(=S)NC1c1ccccc1` (stereo not given), for which the inhibition (at 7.6 µM unless noted) was 14% (inactive).

Take `CC(=O)NCC(=O)N1CCCC(C(=O)c2ccc3c4c(cccc24)CC3)C1` (stereo not given): for the setting “at 7.6 µM unless noted”, the inhibition is 0.67% (inactive).

On to `CC(=O)NC(NC(=S)Nc1c(C)n(C)n(-c2ccccc2)c1=O)C(Cl)(Cl)Cl` (stereo not given), for which the inhibition (at 7.6 µM unless noted) was 12% (inactive).

`COc1ccc(/C=C/CN2CCCC(C(=O)c3cc(F)ccc3F)C2)cc1` (stereo not given): the inhibition (at 7.6 µM unless noted) is 8.39% (inactive).

With `C/C=N/N(c1ccccc1)c1ccccc1`, the inhibition (at 7.6 µM unless noted) is 26.1% (inactive).

Regarding `O=C(Nc1ccccc1C(=O)O)c1cc(S(=O)(=O)N2CCCCC2)cs1`, the inhibition (at 7.6 µM unless noted) was -7.15% (inactive).

With `O=C(Nc1ccc(S(=O)(=O)Nc2nccs2)cc1)c1cc(=O)[nH]c2ccccc12`, under “at 7.6 µM unless noted”, the inhibition is 21.7% (inactive).

Turning to `O=C(Cc1ccc(Cl)cc1)NCc1nc(-c2ccccc2)no1`, under “at 7.6 µM unless noted”, the inhibition is 11.6% (inactive).

With `COC(=O)C1=C(C(=O)OC)C(c2cc([N+](=O)[O-])ccc2O)c2sc(=O)[nH]c2S1` (stereo not given), the inhibition (at 7.6 µM unless noted) is 12.9% (inactive).

Regarding `COc1ccc(C2CC(c3cccs3)=NN2C(=O)CSc2nnc(N)s2)cc1OC` (stereo not given), the inhibition (at 7.6 µM unless noted) was 2.04% (inactive).

Take `Cc1ccc(Cl)cc1NC(=O)COC(=O)CC(C)(C)C`: the inhibition (at 7.6 µM unless noted) is 18.1% (inactive).

Take `CC(C)(C)OC(=O)NCCCCCC(=O)N/N=C/c1coc2ccccc2c1=O`: the inhibition (at 7.6 µM unless noted) was 21.8% (inactive).

Consider `CCC(C)(C)NC(=O)CN(Cc1cccs1)C(=O)CNS(=O)(=O)c1ccc(F)cc1`, for which, under “at 7.6 µM unless noted”, the inhibition is 7.21% (inactive).

Take `COc1cccc2c(N/N=C/c3ccco3)cc(C)nc12`: the inhibition (at 7.6 µM unless noted) is 8.66% (inactive).

Turning to `COc1cccc(C2Nc3cccc4cccc(c34)N2)c1`, the inhibition (at 7.6 µM unless noted) was 25.2% (inactive).

Turning to `O=C(NC1CCCCC1)c1cc(C2CC2)on1`, where the note is “at 7.6 µM unless noted”, the inhibition was 7.38% (inactive).

With `CCCCC(NC(=O)c1cccc(Br)c1)C(=O)O` (stereo not given), under “at 7.6 µM unless noted”, the inhibition is 22.6% (inactive).

With `CCOC(=O)c1cc(-c2ccc(F)cc2)n(CC(=O)NCc2ccccn2)c1C`, the inhibition (at 7.6 µM unless noted) was 14% (inactive).

Turning to `CCN1/C(=C\c2ccc3ccccc3[n+]2CC)Sc2cc(C)ccc21`, the inhibition (at 7.6 µM) is 31.3% (active) and the inhibition under setting [1] amounted to 72.3%.

On to `CCN1/C(=C/c2ccc3ccc(C)cc3[n+]2CC)Sc2ccccc21`, for which, where the note is “at 7.6 µM unless noted”, the inhibition is 9.78% (inactive).

Take `CCC(=O)/C=C1\Sc2ccccc2N1CC`: for the setting “at 7.6 µM unless noted”, the inhibition is 17% (inactive).

On to `C#CCNc1ccc(C(=O)OCC)cc1`, for which the inhibition (at 7.6 µM unless noted) is 15.4% (inactive).

Consider `CC1CC(C)CN(CCC(=O)Nc2ccc3c(c2)CCC3)C1` (stereo not given), for which the inhibition (at 7.6 µM unless noted) was 16.6% (inactive).

For the compound `C=CCN1CC(C)/C(=N\O)CC1C` (stereo not given), the inhibition (at 7.6 µM unless noted) is 26.7% (inactive).

Consider `O=C(NCCCN1CCOCC1)c1ccccc1NS(=O)(=O)c1ccc(Br)cc1`, for which the inhibition (at 7.6 µM unless noted) was 20.1% (inactive).

As to `CC(OC(=O)c1ccccc1OCc1ccc(Cl)cc1)C(N)=O` (stereo not given), the inhibition (at 7.6 µM unless noted) is 9.56% (inactive).

On to `COc1ccc(NC(=O)CSc2nc(C)cs2)cc1`, for which, for the setting “at 7.6 µM unless noted”, the inhibition was -9.15% (inactive).

On to `Cc1ccc2cc(/C=N/NC(=O)[C@@H]3CCCN3)c(Cl)nc2c1`, for which the inhibition was 36% (inactive) (at 7.6 µM) and -44.1% under setting [1].

Turning to `COc1ccc(C(=O)N/N=C(\C)CC(=O)Nc2ccc(Cl)cn2)cc1`, the inhibition (at 7.6 µM unless noted) was 14.5% (inactive).

In the case of `CC(C)Cc1nc(Cl)c(C#N)c2c1CCC2`, where the note is “at 7.6 µM unless noted”, the inhibition was 20.6% (inactive).

`Cc1nc(N)[nH]c(=O)c1Oc1cccc(C(F)(F)F)c1`: the inhibition (at 7.6 µM unless noted) was 25.2% (inactive).

Turning to `CCn1ccnc1CN1CCCC(C(=O)c2ccc3c4c(cccc24)CC3)C1` (stereo not given), the inhibition (at 7.6 µM unless noted) was 13.8% (inactive).

With `CC(=O)Nc1ccc(S(=O)(=O)Nc2nccc(/C=C/c3ccccc3F)n2)cc1`, the inhibition (at 7.6 µM unless noted) is 25.1% (inactive).

As to `COc1ccc(CCNC(=O)C(=O)NCc2ccccc2C)cc1OC`, the inhibition (at 7.6 µM unless noted) was 25.3% (inactive).

In the case of `COCCNc1nc(-c2ccccc2)nc2c1oc1ccccc12`, the inhibition (at 7.6 µM unless noted) is 17.2% (inactive).

For `O=C(NCC1CCCO1)c1ccccc1-c1nc(-c2ccccc2Cl)no1` (stereo not given), under “at 7.6 µM unless noted”, the inhibition was 16.1% (inactive).

Turning to `Cc1cc(NC(=O)CSCc2ccccc2C)no1`, the inhibition (at 7.6 µM unless noted) is 13.5% (inactive).

With `O=C(NCCCN1CCOCC1)c1ccc([N+](=O)[O-])cc1[N+](=O)[O-]`, the inhibition (at 7.6 µM unless noted) was 15.2% (inactive).

As for `O=C(NCCN1CCOCC1)Nc1cccc(Cl)c1`, for the setting “at 7.6 µM unless noted”, the inhibition is 20.6% (inactive).

`O=C(CCC(=O)N1CCCC1)Nc1ccc([N+](=O)[O-])cc1`: where the note is “at 7.6 µM unless noted”, the inhibition is 11.9% (inactive).

As to `COc1ccc(Cn2c(O)c(/C=C3/C=CC=N3)c(=O)[nH]c2=O)cc1`, the inhibition (at 7.6 µM unless noted) was 11.9% (inactive).

Source of the values: PubChem BioAssay AID1242 (PCMD, 2008).
